According to ChEMBL document CHEMBL2311321, “Alkaloid constituents from flower buds and leaves of sacred lotus (Nelumbo nucifera, Nymphaeaceae) with melanogenesis inhibitory activity in B16 melanoma cells” (Bioorg Med Chem, 2013):

Columns and labels:
[1] = Inhibition of melanogenesis in mouse B16-4A5 cells at 100 uM after 72 hrs by spectrophotometry; assay type: functional; settings: B16-4A5, 72 h
[2] = Inhibition of melanogenesis in mouse B16-4A5 cells at 3 uM after 72 hrs by spectrophotometry; assay type: functional; settings: B16-4A5, 72 h
[3] = Inhibition of melanogenesis in mouse B16-4A5 cells at 1 uM after 72 hrs by spectrophotometry; assay type: functional; settings: B16-4A5, 72 h
[4] = Inhibition of melanogenesis in mouse B16-4A5 cells at 30 uM after 72 hrs by spectrophotometry; assay type: functional; settings: B16-4A5, 72 h
[5] = Cytotoxicity against mouse B16-4A5 cells assessed as cell viability at 100 uM after 70 hrs by WST-8 assay
[6] = Inhibition of melanogenesis in mouse B16-4A5 cells after 72 hrs by spectrophotometry; assay type: functional, cell-based
[7] = Inhibition of melanogenesis in mouse B16-4A5 cells at 10 uM after 72 hrs by spectrophotometry; assay type: functional; settings: B16-4A5, 72 h
[8] = Antimelanogenic activity in mouse B16-4A5 cells assessed as inhibition of TRP1 mRNA expression at 10 uM after 72 hrs by RT-PCR analysis relative to beta-actin mRNA; assay type: functional
In short: (§1)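 B16 melanoma 4A5 cells seeded at 1.0 × 10^5 cells/well in 6-well plates, cultured 24 h, then exposed to test compound plus theophylline 1 mM for 72 h. Total RNA extracted; cDNA from 1 µg RNA; SYBR Green real-time PCR (95 °C 2 min; 40 cycles 95/58/72 °C, 30 s each) with gene-specific primers; relative quantification normalized to β-actin mRNA.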

[9] = Antimelanogenic activity in mouse B16-4A5 cells assessed as inhibition of TRP2 mRNA expression at 3 uM after 72 hrs by RT-PCR analysis relative to beta-actin mRNA; assay type: functional; in short: as §1
[10] = Antimelanogenic activity in mouse B16-4A5 cells assessed as inhibition of TRP2 mRNA expression at 10 uM after 72 hrs by RT-PCR analysis relative to beta-actin mRNA; assay type: functional; in short: as §1
[11] = Antimelanogenic activity in mouse B16-4A5 cells assessed as inhibition of TRP1 mRNA expression at 3 uM after 72 hrs by RT-PCR analysis relative to beta-actin mRNA; assay type: functional; in short: as §1
[12] = target: T1, Tyrosinase (Agaricus bisporus) (UniProt O42713); test: Inhibition of mushroom tyrosinase at 100 uM
T1 sequence (whole entry): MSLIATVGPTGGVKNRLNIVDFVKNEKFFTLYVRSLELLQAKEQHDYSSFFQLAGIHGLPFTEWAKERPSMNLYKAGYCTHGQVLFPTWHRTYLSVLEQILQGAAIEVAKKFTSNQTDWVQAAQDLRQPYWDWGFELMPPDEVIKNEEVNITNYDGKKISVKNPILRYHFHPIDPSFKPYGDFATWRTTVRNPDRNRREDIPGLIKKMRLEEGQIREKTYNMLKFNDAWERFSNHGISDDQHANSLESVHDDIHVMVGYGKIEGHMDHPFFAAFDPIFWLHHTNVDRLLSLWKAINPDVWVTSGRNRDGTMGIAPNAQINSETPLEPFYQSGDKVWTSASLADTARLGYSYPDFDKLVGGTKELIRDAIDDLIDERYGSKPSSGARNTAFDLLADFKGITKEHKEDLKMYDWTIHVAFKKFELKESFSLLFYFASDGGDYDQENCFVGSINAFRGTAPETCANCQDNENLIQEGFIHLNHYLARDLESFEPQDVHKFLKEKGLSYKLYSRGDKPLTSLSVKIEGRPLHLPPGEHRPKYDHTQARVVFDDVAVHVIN
In short: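 Enzyme mix: 70 µL L-DOPA (2.5 mM in phosphate buffer) as substrate plus 20 µL test solution (DMSO, final 0.1%). Reaction started with 120 µL mushroom tyrosinase (80.5 units/mL), run 5 min at 25 °C. Dopaquinone measured by absorbance at 405 nm (reference 655 nm). Inhibition % = (A−B)/A × 100 versus vehicle.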

[13] = Antimelanogenic activity in mouse B16-4A5 cells assessed as inhibition of TRP1 mRNA expression at 30 uM after 72 hrs by RT-PCR analysis relative to beta-actin mRNA; assay type: functional; in short: as §1
[14] = Antimelanogenic activity in mouse B16-4A5 cells assessed as inhibition of tyrosinase mRNA expression at 3 uM after 72 hrs by RT-PCR analysis relative to beta-actin mRNA; assay type: functional; in short: as §1
[15] = Antimelanogenic activity in mouse B16-4A5 cells assessed as inhibition of tyrosinase mRNA expression at 10 uM after 72 hrs by RT-PCR analysis relative to beta-actin mRNA; assay type: functional; in short: as §1
[16] = Antimelanogenic activity in mouse B16-4A5 cells assessed as inhibition of tyrosinase mRNA expression at 30 uM after 72 hrs by RT-PCR analysis relative to beta-actin mRNA; assay type: functional; in short: as §1
[17] = Antimelanogenic activity in mouse B16-4A5 cells assessed as inhibition of TRP2 mRNA expression at 30 uM after 72 hrs by RT-PCR analysis relative to beta-actin mRNA; assay type: functional; in short: as §1

Row | Compound | inhibition at 100 µM [1] [%] | inhibition at 3 µM [2] [%] | inhibition at 1 µM [3] [%] | inhibition at 30 µM [4] [%] | viability at 70 h, 100 µM [5] [%] | IC50 [6] [µM] | inhibition at 10 µM [7] [%] | fold change (FC) [8] | fold change (FC) [9] | fold change (FC) [10] | fold change (FC) [11] | inhibition [12] [%] | fold change (FC) [13] | fold change (FC) [14] | fold change (FC) [15] | fold change (FC) [16] | fold change (FC) [17]
1 | COc1cc2c3c(cc4ccccc4c3c1OC)N(C)CC2 [DEHYDRONUCIFERINE] | 78.4 | 4.8 | 14.5 | 8 | 77 | 85 | 11.8 |  |  |  |  |  |  |  |  |  | 
2 | CN1CCc2ccccc2C1Cc1ccccc1 (configuration not stated) | 75.4 | 40.5 | 24.5 | 51.8 | 77 | 5 | 59.7 |  |  |  |  |  |  |  |  |  | 
3 | c1ccc2c(c1)CCNC2 [1,2,3,4-TETRAHYDROISOQUINOLINE] | 26.1 | -41.5 | -12.6 | 2.8 | 46 |  | -54.2 |  |  |  |  |  |  |  |  |  | 
4 | COc1c(O)cc2c3c1-c1ccccc1C[C@H]3N(C)CC2 | 90.5 | 19.7 | 15.4 | 70.6 | 82 | 14.5 | 37.9 | 0.72 | 1.1 | 0.96 | 0.79 | < 3 | 0.49 | 0.65 | 0.76 | 0.53 | 0.88
5 | COc1c(O)cc2c3c1-c1ccccc1C[C@H]3NCC2 [ASIMILOBINE] |  |  |  |  | 46 |  |  |  |  |  |  |  |  |  |  |  | 
6 | CN1CCc2ccccc2C1 | 15.9 | 9.7 | 10.6 | 16.5 | 82 |  | 9.4 |  |  |  |  |  |  |  |  |  | 
7 | COc1cc2c3c(c1)-c1ccccc1CC3N(C)CC2 (configuration not stated) |  | 54.7 | 39.1 | 82.5 |  | 2 | 76 |  |  |  |  |  |  |  |  |  | 
8 | COc1cc2c3c(c1O)-c1ccccc1C[C@H]3N(C)CC2 |  | 11.1 | -2.6 | 65.9 | 39.7 | 19.3 | 27.3 |  |  |  |  |  |  |  |  |  | 
9 | COc1c(O)cc2c3c(cc4ccccc4c13)N(C)CC2 | 78.7 | 13.2 | 10.9 | 87.4 | 46 | 13.3 | 37.6 |  |  |  |  |  |  |  |  |  | 
10 | COc1cc2ccnc3c2c(c1OC)-c1ccccc1C3=O [LYSICAMINE] |  | 8.7 | 4.8 | 65.3 | 22.5 |  | -1.5 |  |  |  |  |  |  |  |  |  | 
11 | COc1cc2c3c(c1OC)-c1ccccc1C[C@H]3N(C)CC2 [NUCIFERINE] | 89.3 | 16.5 | 11.5 | 72.3 | 46 | 15.8 | 32.1 | 0.74 | 1.11 | 0.71 | 0.76 | < 3 | 0.36 | 0.61 | 0.64 | 0.38 | 0.65
12 | COc1c(O)cc2c3c1-c1ccccc1C[C@@H]3NCC2 [ASIMILOBINE] | 36.2 | -7.4 | 7.4 | 39.7 |  | > 100 | 12.1 |  |  |  |  |  |  |  |  |  | 
13 | COc1cc2c3c(c1OC)C1(C=CC(=O)C=C1)C[C@H]3N(C)CC2 [PRONUCIFERINE] | 66.4 | 16.8 | 4 | 40.3 | 82 | 47.9 | 18.3 |  |  |  |  |  |  |  |  |  | 
14 | OC[C@H]1O[C@@H](Oc2ccc(O)cc2)[C@H](O)[C@@H](O)[C@@H]1O [ARBUTIN] | 38.1 |  |  | 20.4 |  | 174 | 10.6 |  |  |  |  |  |  |  |  |  | 
15 | COc1cc2c3c(c1OC)-c1ccccc1C[C@H]3NCC2 | 91.9 | 16.2 | 5.8 | 17.6 | 82 | 62.9 | 12.1 |  |  |  |  |  |  |  |  |  | 
16 | COc1cc2c3c(c1OC)-c1ccccc1C[C@H]3[N+](C)([O-])CC2 (some centres not stated) | 88.4 | -3.2 | -4.8 | 33.7 | 82 | 43 | -0.1 |  |  |  |  |  |  |  |  |  | 
17 | COc1cc2c(cc1OC)C(Cc1ccc(O)cc1)N(C)CC2 (racemic) | 80.3 | 18.2 | 7.5 | 50.4 | 82 | 25.6 | 34 |  |  |  |  |  |  |  |  |  | 
